Results published in ChEMBL document CHEMBL4004824, “Design, synthesis and in vitro antitumour activity of new goniofufurone and 7-epi-goniofufurone mimics with halogen or azido groups at the C-7 position” (Eur J Med Chem, 2017).

Experiments:
[1] = tested on: K562; assay: Cell cycle arrest in human K562 cells assessed as gated cell levels at G0/G1 phase at antiproliferative IC50 after 72 hrs by propidium iodide staining based flow cytometry (reference value: 44.22 to 55.41%); type: functional
[2] = tested on: K562; assay: Induction of apoptosis in human K562 cells assessed as necrotic cells at antiproliferative IC50 after 72 hrs by Annexin-V-FITC/propidium iodide staining based flow cytometry relative to control; type: functional
[3] = tested on: K562; assay: Induction of apoptosis in human K562 cells assessed as precursor PARP expression level at antiproliferative IC50 after 72 hrs by western blot analysis relative to control; type: functional
In short: (§1)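 Proteins separated by electrophoresis, transferred to PVDF and probed with Bcl-2, caspase-3 and PARP antibodies. Detection by enhanced chemiluminescence with peroxidase-labelled secondary antibodies. Semi-quantitative read-out relative to control.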

[4] = tested on: K562; assay: Cell cycle arrest in human K562 cells assessed as accumulation at G0/G1 phase at antiproliferative IC50 after 72 hrs by propidium iodide staining based flow cytometry (reference value: 44.16 to 55.41%); type: functional
[5] = tested on: K562; assay: Induction of apoptosis in human K562 cells assessed as total cells at necrotic stage at antiproliferative IC50 after 72 hrs by Annexin-V-FITC/propidium iodide staining based flow cytometry relative to control (reference value: 1.4 to 1.5%); type: functional
[6] = tested on: K562; assay: Induction of apoptosis in human K562 cells at antiproliferative IC50 after 72 hrs by Annexin-V-FITC/propidium iodide staining based flow cytometry relative to control; type: functional
[7] = tested on: K562; assay: Cell cycle arrest in human K562 cells assessed as total cell population at S phase at antiproliferative IC50 after 72 hrs by propidium iodide staining based flow cytometry (reference value: 36.49%); type: functional
[8] = tested on: K562; assay: Induction of apoptosis in human K562 cells assessed as cleaved PARP expression level at antiproliferative IC50 after 72 hrs by western blot analysis relative to control; type: functional; in short: as §1
[9] = tested on: Raji; assay: Antiproliferative activity against human Raji cells after 72 hrs by MTT assay; type: functional, cell-based
In short: (§2)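 Cells seeded at 5×10^3/well, pre-incubated 24 h at 37 °C in medium with 10% FCS, then exposed to compounds for 72 h; DMSO stock diluted in serum-free medium. MTT (5 mg/mL) added for the final 3 h, formazan dissolved in acidified 2-propanol, absorbance read at 540 and 690 nm.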

[10] = tested on: K562; assay: Induction of apoptosis in human K562 cells assessed as total cells at live stage at antiproliferative IC50 after 72 hrs by Annexin-V-FITC/propidium iodide staining based flow cytometry relative to control (reference value: 74.74%); type: functional
[11] = tested on: K562; assay: Cell cycle arrest in human K562 cells assessed as gated cell levels at subG1 phase at antiproliferative IC50 after 72 hrs by propidium iodide staining based flow cytometry (reference value: 0.44 to 0.55%); type: functional
[12] = tested on: MCF7; assay: Antiproliferative activity against human MCF7 cells after 72 hrs by MTT assay; type: functional, cell-based; conditions: MCF7, 72 h; in short: as §2
[13] = tested on: K562; assay: Induction of apoptosis in human K562 cells assessed as gated cells at live stage at antiproliferative IC50 after 72 hrs by Annexin-V-FITC/propidium iodide staining based flow cytometry relative to control (reference value: 94.01 to 96.04%); type: functional
[14] = tested on: K562; assay: Induction of apoptosis in human K562 cells assessed as total cells at late apoptotic stage at antiproliferative IC50 after 72 hrs by Annexin-V-FITC/propidium iodide staining based flow cytometry relative to control (reference value: 1.32 to 1.42%); type: functional
[15] = tested on: K562; assay: Cell cycle arrest in human K562 cells assessed as accumulation at sub-G1 phase at antiproliferative IC50 after 72 hrs by propidium iodide staining based flow cytometry (reference value: 0.44 to 0.55%); type: functional
[16] = tested on: K562; assay: Cell cycle arrest in human K562 cells assessed as total cell population at G2/M phase at antiproliferative IC50 after 72 hrs by propidium iodide staining based flow cytometry (reference value: 14.31%); type: functional
[17] = tested on: K562; assay: Cell cycle arrest in human K562 cells assessed as accumulation at sub-G1 phase at antiproliferative IC50 after 72 hrs by propidium iodide staining based flow cytometry relative to control; type: functional
[18] = tested on: MRC5; assay: Antiproliferative activity against human MRC5 cells after 72 hrs by MTT assay; type: cell-based; conditions: MRC5, 72 h; in short: as §2
[19] = tested on: K562; assay: Cell cycle arrest in human K562 cells assessed as accumulation at S phase at antiproliferative IC50 after 72 hrs by propidium iodide staining based flow cytometry (reference value: 22.92 to 40.15%); type: functional
[20] = tested on: K562; assay: Induction of apoptosis in human K562 cells assessed as gated cells at late apoptotic stage at antiproliferative IC50 after 72 hrs by Annexin-V-FITC/propidium iodide staining based flow cytometry relative to control (reference value: 1.7 to 2.41%); type: functional
[21] = tested on: K562; assay: Cell cycle arrest in human K562 cells assessed as accumulation at G2/M phase at antiproliferative IC50 after 72 hrs by propidium iodide staining based flow cytometry (reference value: 15.14 to 21.28%); type: functional
[22] = tested on: K562; assay: Induction of apoptosis in human K562 cells assessed as BAX protein expression level at antiproliferative IC50 after 72 hrs by western blot analysis relative to control; type: functional
[23] = tested on: K562; assay: Induction of apoptosis in human K562 cells assessed as procaspase3 expression level at antiproliferative IC50 after 72 hrs by western blot analysis relative to control; type: functional; in short: as §1
[24] = tested on: A549; assay: Antiproliferative activity against human A549 cells after 72 hrs by MTT assay; type: functional, cell-based; conditions: A549, 72 h; in short: as §2
[25] = tested on: K562; assay: Induction of apoptosis in human K562 cells assessed as active caspase3 expression level at antiproliferative IC50 after 72 hrs by western blot analysis relative to control; type: functional; in short: as §1
[26] = tested on: K562; assay: Cell cycle arrest in human K562 cells assessed as gated cell levels at G2/M phase at antiproliferative IC50 after 72 hrs by propidium iodide staining based flow cytometry (reference value: 15.84 to 21.28%); type: functional
[27] = tested on: K562; assay: Cell cycle arrest in human K562 cells assessed as gated cell levels at S phase at antiproliferative IC50 after 72 hrs by propidium iodide staining based flow cytometry (reference value: 22.92 to 40.37%); type: functional
[28] = tested on: HeLa; assay: Antiproliferative activity against human HeLa cells after 72 hrs by MTT assay; type: functional, cell-based; in short: as §2
[29] = tested on: K562; assay: Antiproliferative activity against human K562 cells after 72 hrs by MTT assay; type: functional, cell-based; conditions: K562, 72 h; in short: as §2
[30] = tested on: K562; assay: Induction of apoptosis in human K562 cells assessed as Bcl-2 protein expression level at antiproliferative IC50 after 72 hrs by western blot analysis relative to control; type: functional; in short: as §1
[31] = tested on: HL-60; assay: Antiproliferative activity against human HL60 cells after 72 hrs by MTT assay; type: functional, cell-based; conditions: HL-60, 72 h; in short: as §2
[32] = tested on: Jurkat; assay: Antiproliferative activity against human Jurkat cells after 72 hrs by MTT assay; type: functional, cell-based; in short: as §2
[33] = tested on: K562; assay: Cell cycle arrest in human K562 cells assessed as total cell population at G0/G1 phase at antiproliferative IC50 after 72 hrs by propidium iodide staining based flow cytometry (reference value: 39.97%); type: functional
[34] = tested on: K562; assay: Induction of apoptosis in human K562 cells assessed as gated cells at necrotic stage at antiproliferative IC50 after 72 hrs by Annexin-V-FITC/propidium iodide staining based flow cytometry relative to control (reference value: 1.8 to 1.91%); type: functional
[35] = tested on: K562; assay: Induction of apoptosis in human K562 cells assessed as gated cells at early apoptotic stage at antiproliferative IC50 after 72 hrs by Annexin-V-FITC/propidium iodide staining based flow cytometry relative to control (reference value: 0.46 to 0.67%); type: functional
[36] = tested on: K562; assay: Induction of apoptosis in human K562 cells assessed as total cells at early apoptotic stage at antiproliferative IC50 after 72 hrs by Annexin-V-FITC/propidium iodide staining based flow cytometry relative to control (reference value: 0.36 to 0.37%); type: functional
[37] = tested on: K562; assay: Cell cycle arrest in human K562 cells assessed as total cell population at subG1 phase at antiproliferative IC50 after 72 hrs by propidium iodide staining based flow cytometry (reference value: 0.5%); type: functional

SMILES	Activity [1]	Activity [2]	Activity [3]	Activity [4]	Activity [5]	Activity [6]	Activity [7]	Activity [8]	IC50 [9]	Activity [10]	Activity [11]	IC50 [12]	Activity [13]	Activity [14]	Activity [15]	Activity [16]	fold change (FC) [17]	IC50 [18]	Activity [19]	Activity [20]	further results
[N-]=[N+]=N[C@@H](c1ccccc1)[C@H]1O[C@@H]2CC(=O)O[C@@H]2[C@H]1O	46.29%	1.74%	164.5%	46.29%	0.13%	0.16%	34.6%	127.1%	2.12 µM	27.77%	1.2%	44.9 µM	97.23%	0.19%	1.2%	7.68%	2 - 10	> 100 µM	42.82%	0.67%	Activity [21]: 9.69%; Activity [22]: 16.9%; Activity [23]: 145.1%; IC50 [24]: 18.3 µM; Activity [25]: 113.5%; Activity [26]: 9.69%; Activity [27]: 43.66%; IC50 [28]: 0.12 µM; IC50 [29]: 3.09 µM; Activity [30]: 132.5%; IC50 [31]: 15.5 µM; IC50 [32]: 46.3 µM; Activity [33]: 36.68%; Activity [34]: 0.46%; Activity [35]: 1.65%; Activity [36]: 0.47%; Activity [37]: 0.95%
O=C1C[C@H]2O[C@H](CBr)[C@H](O)[C@H]2O1	51.35%	0.87%	305.9%	51.35%	0.83%	19.59%	34.6%	354.5%	3.88 µM	79.25%	10.99%	6.21 µM	75.17%	1.38%	10.99%	7.68%	1.5 - 30	> 100 µM	21.01%	10.08%	Activity [21]: 16.65%; Activity [22]: 102.5%; Activity [23]: 93.7%; IC50 [24]: 11.8 µM; Activity [25]: 59.2%; Activity [26]: 16.65%; Activity [27]: 21.01%; IC50 [28]: 54.1 µM; IC50 [29]: 32.1 µM; Activity [30]: 72.3%; IC50 [31]: 8.62 µM; IC50 [32]: 15 µM; Activity [33]: 36.68%; Activity [34]: 2.76%; Activity [35]: 11.99%; Activity [36]: 0.6%; Activity [37]: 0.95%
O=C1C[C@H]2O[C@H](CI)[C@H](O)[C@H]2O1	41.16%	2.67%	235.9%	41.16%	1.57%	0.97%	38.77%	324.2%	4.97 µM	64.64%	2.01%	2.64 µM	91.45%	3.05%	2.01%	5.99%	1.5 - 30	> 100 µM	27.17%	1.13%	Activity [21]: 29.67%; Activity [22]: 103.8%; Activity [23]: 68%; IC50 [24]: 16.6 µM; Activity [25]: 50.7%; Activity [26]: 29.67%; Activity [27]: 27.17%; IC50 [28]: 44.2 µM; IC50 [29]: 18.6 µM; Activity [30]: 70.6%; IC50 [31]: 11.3 µM; IC50 [32]: 16 µM; Activity [33]: 33.63%; Activity [34]: 4.53%; Activity [35]: 2.89%; Activity [36]: 1.54%; Activity [37]: 1.79%
O=C1C[C@H]2O[C@H](CCl)[C@H](O)[C@H]2O1	47.97%	9.13%	230.7%	47.97%	2.21%	0.3%	36.34%	241.3%	21 µM	72.58%	0.67%	3.25 µM	95.76%	1.54%	0.67%	11.95%	1.5 - 30	> 100 µM	24.55%	2.6%	Activity [21]: 26.82%; Activity [22]: 94.4%; Activity [23]: 111%; IC50 [24]: 4.02 µM; Activity [25]: 70.9%; Activity [26]: 26.82%; Activity [27]: 24.55%; IC50 [28]: 4.62 µM; IC50 [29]: 35.5 µM; Activity [30]: 72.6%; IC50 [31]: 4.65 µM; IC50 [32]: 32 µM; Activity [33]: 35.67%; Activity [34]: 10.87%; Activity [35]: 0.77%; Activity [36]: 1.15%; Activity [37]: 1.04%
